Screening results deposited in PubChem BioAssay by several laboratories.
Most compounds without a hit are left out; they make up all but 3% or so of the library.
Yeast lifespan up: yeast lifespan extension; 130,000 compounds, 0.68% hits; AID 775; inhibition of the nicotinamide effect, % at 10 µM; S. cerevisiae growth with nicotinamide, OD615; deaD strain in restrictive glucose medium;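 active = inhibition above a set limit, placed 3 SD over the median of all compounds, cut at about 26% in these data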;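 also: 0% = nicotinamide-treated wells and 100% = cells grown without nicotinamide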
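Measured by: optical density (absorbance) at 615 nm; System: modified budding yeast, DeaD strain; Medium: restrictive CSMM-D dextrose medium; Timing: 4 h preincubation then 48 h treatment at 30 °C.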
BB579 growth dn: reduces growth of yeast BB579 in restrictive medium; S. cerevisiae BB579 growth, OD615, 48 h; inhibition, % at 10 µM; 140,000 compounds, 0.51% hits;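 active = inhibition above a set limit, 3 SD over the mean compound inhibition, cut at about 44% in these data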
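test system = yeast BB579 (DeaD) | buffer or medium = restrictive CSMM-D medium | doses = single compound dose of 10 µM, 0.25% DMSO final | times = 4 h preincubation and 48 h exposure at 30 °C | technique = culture absorbance at 615 nm | benchmarks = amphotericin B 10 µg/mL, positive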
Insulin prom up: MIN6 insulin promoter up-regulation; z-score at 5 µM; MIN6 insulin promoter-GFP reporter, high-content imaging; hits give high values; 190,000 compounds, 0.3% hits;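 active = z-score above 3 at 5 µM with at least 500 cells counted in the well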
RAM network inh: inhibitors of the yeast RAM network | S. cerevisiae dse1pr::URA3 reporter, 5-FOA growth OD615, 2 d; analog-sensitive cbk1-as2 kinase mutant strain | 190,000 compounds, 1.8% hits | inhibition, % at 50 µM;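 active = inhibition above a set limit, 3 SD over mean compound inhibition, cut at about 8.4% in these data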;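 also: 0% = DMSO-only wells with no growth and 100% = 10 µM 1-NA-PP1 full growth; inhibition rescues growth on 5-FOA so higher OD means more RAM inhibition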
Insulin prom inh: TRM-6 insulin promoter activity inhibition. TRM-6 cells, insulin promoter-eGFP reporter, imaging; reporter expression induced with tamoxifen. inhibition, % at 2 µM. 130,000 compounds, 0.9% hits;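 active = inhibition above the mean plus 3 SD, with well images judged a real hit on visual review, cut at about 60% in these data, passing the limit was not always enough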
* = called active by the depositor; i = inactive; nt = no result shown.

SMILES | Yeast lifespan up | BB579 growth dn | Insulin prom up | RAM network inh | Insulin prom inh
COc1cc(C)ccc1OCCOc1c(Cl)cc(Cl)cc1Cl | -13 | -28 | 0.68 | 9.9* | -7
CCN(C(=O)Cc1c(C(=O)O)n(C)c2ccccc12)c1ccc(F)cc1 | nt | nt | -0.02 | 4 | 7
COc1ccc(-c2cn3ccccc3n2)cc1 | nt | nt | -0.13 | nt | nt
COc1ccc(CC(=O)NNc2ncnc3c2cnn3Cc2ccccc2)cc1OC | nt | nt | -0.51 | nt | nt
Cc1ccc(NC(=O)/C=C/c2ccc([N+](=O)[O-])s2)cc1 | 4 | -45 | 17* | 4 | -270
CC1CCCN(c2ccc(C(=O)NCc3ccc4c(c3)OCO4)cc2[N+](=O)[O-])C1 (stereo not given) | 4 | -4 | -0.23 | 8.5* | nt
O=C(N/N=C/c1c(Cl)[nH]c2ccccc12)c1ccc2c(c1)OCCO2 | nt | nt | -0.03 | nt | nt
COc1ccc(CCNC(=O)Cc2ccc([N+](=O)[O-])cc2)cc1OC | nt | nt | -0.07 | nt | nt
Cc1ccc(S(=O)(=O)N2CCC(=O)N(CCOCc3ccc(C(F)(F)F)cc3)CC2)cc1 | 8 | -40 | -1.4 | 1 | -64
CCOC(=O)c1c(C)n(OCc2ccccc2)c2ccc3nonc3c12 | -9 | -42 | -0.46 | 10* | nt
C/C(=N\N(Cc1ccccc1)c1ccccc1)c1ccncc1 | nt | nt | -0.34 | 4 | nt
CCNCCNC(=O)c1c(O)c2cccc3c2n(c1=O)CCC3 | 70* | -53 | -0.62 | -1 | -26
c1ccc(N2CCN(c3nnnn3-c3ccccc3)CC2)cc1 | -13 | -54 | 0.39 | 2 | -4
COc1ccc2c(c1)S/C(=C\C(=O)c1ccncc1)N2C | -14 | 92* | 0.81 | 2 | 0
S=C1SCN(Cc2ccccn2)CN1Cc1ccco1 | 22 | 52* | 0.24 | -1 | 30
CC(C)COc1ccc(CSCCNC(=S)Nc2ccccc2)cc1 | -4 | -5 | -2.1 | 9.0* | nt
Cc1ccc(S(=O)(=O)c2c(C)cc(C)nc2Cl)cc1 | -16 | 7 | -0.6 | -1 | -3
CCCCOCCCNC(=O)c1ccc(NC(C)=O)cc1 | -5 | -21 | -0.56 | 9.3* | 10
CCSC1=C(C#N)C(c2ccc(C)o2)CC(=O)N1 (stereo not given) | nt | nt | -0.07 | nt | nt
Cc1cc(C)cc(N(C(=O)c2cccs2)C2C=CS(=O)(=O)C2)c1 (stereo not given) | nt | nt | -0.53 | 2 | 56
O=[N+]([O-])c1ccc(O)c2cccnc12 | nt | nt | -0.1 | -1 | nt
COc1ccc2[nH]c3c(NCCN4CCCCC4)ncnc3c2c1 | -20 | -2 | -0.94 | 0 | 81*
Cc1ccc(OCc2nnc(SC(C)C(=O)O)n2Cc2ccccc2)cc1 (stereo not given) | nt | nt | 0.17 | -1 | nt
COc1ccccc1C1CCN(C(=O)c2ccco2)CC1 | nt | nt | -0.06 | nt | nt
O=C(c1cc2ccccc2oc1=O)N1CCN(c2ncccn2)CC1 | -4 | 5 | nt | 1 | 79*
SMILES | Yeast lifespan up | BB579 growth dn | Insulin prom up | RAM network inh | Insulin prom inh
O=C(Cn1ncn2c(cc3ccccc32)c1=O)NCc1ccco1 | -3 | -9 | 3.8* | 0 | nt
CCCC(=O)Nc1cc(C)c(NC(=O)C23CC4CC(CC(C4)C2)C3)cn1 | 12 | -25 | 0.57 | 2 | 57
CCOC(=O)c1c(NC(=O)CCC(=O)N(CC)CC)sc2c1CC(C)(C)OC2 | nt | nt | 0.61 | nt | nt
O=C(NCc1cccnc1)c1cccc2c1C(=O)N(C1CCCCC1)C2 | 52* | -44 | -0.26 | 2 | nt
COc1ccc(C)cc1NC(=O)C(Sc1nnc(Nc2cc(C)ccc2OC)s1)c1ccccc1 (stereo not given) | 9 | -60 | -1.4 | 8.5* | 8
CCCCN=C(NNc1ccc(Br)cc1)C(=O)OCC | -13 | 97* | 0.55 | -1 | nt
COC(=O)c1ccc(OC(=O)CS(=O)c2ccccc2[N+](=O)[O-])cc1 (stereo not given) | nt | nt | 1.2 | -1 | nt
COc1ccc(S(=O)(=O)n2cnc(C)c2)cc1 | nt | nt | 0.39 | 1 | nt
COc1ccc(CNC(=O)CN(Cc2ccccc2)S(=O)(=O)c2ccc(Cl)cc2)cc1 | -15 | -29 | 0.15 | 9.2* | -27
O=C(NCCCO)/C(=C/c1ccc(-c2cccc([N+](=O)[O-])c2)o1)NC(=O)c1ccccc1 | nt | nt | -0.64 | 8.5* | -93
CCC1(C)N([O-])C(C)=C(c2ccccc2)[N+]1=O (stereo not given) | 10 | -33 | nt | -1 | 29
COC(=O)c1ccc(NC(=O)C(=O)NCC2CCCO2)cc1 (stereo not given) | -7 | 5 | 0.05 | 1 | 28
CCOC(=O)/C(=C\c1ccccc1)C(=O)c1cc(C(C)=O)c(Nc2ccccc2)s1 | -3 | -22 | 0.71 | 3 | -29
CN(C)c1ccc(S(=O)(=O)c2ccc(Cl)cc2)cc1 | 71* | -12 | 0.3 | 3 | 74*
Cc1ccccc1-n1nnnc1SCc1csc(-c2ccccc2)n1 | -3 | -62 | 0.1 | 8.7* | nt
CCOc1ccc(C(=O)O)cn1 | nt | nt | 1.5 | 0 | nt
N#C/C(=C/c1cccs1)c1nc2ccccc2[nH]1 | 0 | -15 | -0.2 | 7 | 75*
CC1(c2nnc(Cc3ccccc3)o2)CC(c2ccc([N+](=O)[O-])cc2)=NO1 (stereo not given) | nt | nt | -0.27 | nt | nt
CN(C)c1ccc(NS(=O)(=O)c2ccc(Cl)cc2)cc1 | 0 | -27 | 0.72 | 1 | 20
CC(=O)Nc1ccc(CN2CCN(CCc3ccccc3)C(CCO)C2)cc1 (stereo not given) | nt | nt | -0.37 | 0 | nt
Cc1ccc(-n2c(C)nnc2SCC(=O)NNC(=O)c2ccco2)cc1 | nt | nt | -0.54 | 2 | i
NNC(=O)c1ccc(CN2CCCCC2)o1 | nt | nt | 0.01 | 0 | nt
COc1ccccc1/C=C/C(=O)OCC(=O)Nc1c(F)cccc1F | nt | nt | -0.11 | 3 | nt
Cc1ccc2[nH]c3c(NCc4ccco4)ncnc3c2c1 | -17 | -47 | -6.8 | 1 | 85*
CCN1CCN(C(=O)C(=O)c2c(C)[nH]c3ccccc23)CC1 | nt | nt | 0 | 1 | nt
SMILES | Yeast lifespan up | BB579 growth dn | Insulin prom up | RAM network inh | Insulin prom inh
O=C(Nc1nnc(COc2ccc(F)cc2)s1)c1cccs1 | -12 | -9 | -0.78 | 2 | -13
O=C(CS(=O)c1ccc(C(F)(F)F)cc1[N+](=O)[O-])Oc1ccccc1 (stereo not given) | 40* | -36 | nt | 1 | 17
Cc1cc(C)n(C(=O)Cn2nc([N+](=O)[O-])c(Br)c2C)n1 | nt | nt | 0.04 | 3 | 21
Cc1cccc(OCc2nc(C#N)c(N3CCCC3)o2)c1 | nt | nt | 0.45 | nt | nt
COc1ccc(C(=O)NCC(C)(C)SCc2c(C)cc(C)cc2C)cc1 | -6 | -61 | -0.74 | 9.3* | -10
O=C(COc1ccc(Br)cc1Cl)NC(=O)NCc1ccccc1 | 7 | -32 | -0.2 | 8.8* | 3
